WT yeast gro inh: growth inhibition of WT yeast, mitochondrial fusion screen. mitochondrial fusion phenotypic screen, WT strain. inhibition, % at 10 µM. 190,000 compounds, 2.1% hits. AID 1362; in the data active means inhibition above about 58%; tested in S. cerevisiae
KCC2 mod: modulates chloride dependent transport by human KCC2. Q9H2X9. KCC2 cells, thallium flux FluoZin-2 fluorescence. 190,000 compounds, 2.2% hits. B-score of Tl+ flux slope (higher = more flux/activation; lower = inhibition) at 10 µM;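 active means thallium flux slope and its plate-corrected score both differing from the plate sample mean at a set confidence after two filtering rounds, in either direction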;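 further: slope of fluorescence scaled to starting intensity during 10 to 20 s after thallium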
Target sequence (Q9H2X9 whole entry, looked up): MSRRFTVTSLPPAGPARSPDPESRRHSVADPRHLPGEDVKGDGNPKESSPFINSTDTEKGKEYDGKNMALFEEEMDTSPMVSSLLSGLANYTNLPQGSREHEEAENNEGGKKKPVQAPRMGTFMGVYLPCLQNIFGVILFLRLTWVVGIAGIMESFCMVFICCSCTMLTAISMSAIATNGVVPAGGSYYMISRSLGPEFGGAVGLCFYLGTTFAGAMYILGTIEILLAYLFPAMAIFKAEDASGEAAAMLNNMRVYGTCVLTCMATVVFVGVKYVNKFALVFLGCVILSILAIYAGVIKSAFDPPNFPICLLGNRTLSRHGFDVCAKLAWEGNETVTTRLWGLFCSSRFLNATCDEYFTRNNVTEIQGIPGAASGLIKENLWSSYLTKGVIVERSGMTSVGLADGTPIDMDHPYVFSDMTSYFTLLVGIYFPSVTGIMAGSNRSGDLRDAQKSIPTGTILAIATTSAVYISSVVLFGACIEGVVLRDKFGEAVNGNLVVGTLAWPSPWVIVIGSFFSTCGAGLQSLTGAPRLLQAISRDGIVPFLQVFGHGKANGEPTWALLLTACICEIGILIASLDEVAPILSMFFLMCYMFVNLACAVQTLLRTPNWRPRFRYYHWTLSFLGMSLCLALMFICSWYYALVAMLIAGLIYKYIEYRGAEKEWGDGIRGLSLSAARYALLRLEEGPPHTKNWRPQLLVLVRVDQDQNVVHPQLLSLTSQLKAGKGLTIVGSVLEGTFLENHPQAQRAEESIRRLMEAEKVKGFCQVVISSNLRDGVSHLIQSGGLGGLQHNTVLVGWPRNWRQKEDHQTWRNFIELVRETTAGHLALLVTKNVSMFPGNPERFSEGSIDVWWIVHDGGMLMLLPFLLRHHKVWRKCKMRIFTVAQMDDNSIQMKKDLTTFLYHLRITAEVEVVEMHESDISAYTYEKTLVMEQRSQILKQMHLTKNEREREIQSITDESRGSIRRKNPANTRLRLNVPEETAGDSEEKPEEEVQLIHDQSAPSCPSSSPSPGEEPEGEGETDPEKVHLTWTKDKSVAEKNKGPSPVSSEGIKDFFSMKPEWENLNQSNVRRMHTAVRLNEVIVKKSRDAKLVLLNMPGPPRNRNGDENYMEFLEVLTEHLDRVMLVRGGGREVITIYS
BB579 growth dn: reduces growth of yeast BB579 in restrictive medium. S. cerevisiae BB579 growth, OD615, 48 h. inhibition, % at 10 µM. 140,000 compounds, 0.51% hits. AID 804;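 active means inhibition above a set limit, 3 SD over the mean compound inhibition, cut at about 44% in these data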
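System: DeaD yeast strain BB579; buffer or medium: CSMM-D dextrose restrictive medium; technique: OD at 615 nm; schedule: 4 h cell preincubation, 48 h compound exposure, 30 °C humidified; doses: single 10 µM dose; controls: amphotericin B 10 µg/mL, positive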
RAM network inh: yeast RAM network inhibition | S. cerevisiae dse1pr::URA3 reporter, 5-FOA growth OD615, 2 d; analog-sensitive cbk1-as2 kinase mutant strain | inhibition, % at 50 µM | 190,000 compounds, 1.8% hits;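 active means inhibition above a set limit, 3 SD over mean compound inhibition, cut at about 8.4% in these data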;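 further: 0% = DMSO-only wells with no growth and 100% = 10 µM 1-NA-PP1 full growth; inhibition rescues growth on 5-FOA so higher OD means more RAM inhibition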
Yeast lifespan up: extends the lifespan of yeast; 130,000 compounds, 0.68% hits; AID 775; S. cerevisiae growth with nicotinamide, OD615; deaD strain in restrictive glucose medium; inhibition of the nicotinamide effect, % at 10 µM;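 active means inhibition above a set limit, placed 3 SD over the median of all compounds, cut at about 26% in these data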;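 further: 0% = nicotinamide-treated wells and 100% = cells grown without nicotinamide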
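Test system – modified budding yeast, DeaD strain · Compound – single dose 10 µM compound, 0.25% DMSO · Times – culture preincubation 4 h, compound exposure 48 h, both 30 °C · Detection – optical density (absorbance) at 615 nm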
KCC2 sec1: confirmation of human KCC2 transport modulators | shares compounds with KCC2 mod | HEK293-KCC2, thallium flux, FluoZin2 fluorescence; hits give high values | normalised thallium flux (F/F0 slope) at 10 µM | 3,700 compounds, 15% hits;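 active means thallium flux slope above the same plate's solvent-only control mean plus 3 SD; inconclusive means the two replicate wells disagree; inactive means no significant difference from solvent-only control wells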
KCC2 bumet counter: thallium flux persisting under bumetanide in KCC2 cells, counter-screen secondary assay; shares compounds with KCC2 mod; AID 1714; HEK293-KCC2 + bumetanide/ouabain, thallium flux FluoZin2; hits give high values; normalized thallium flux at 10 µM; 3,700 compounds, 49% hits;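 active means thallium entry rate above the same plate's blocked-transporter control wells by more than 3 SD; inconclusive means the two repeat wells disagree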;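 further: raw slope of fluorescence over initial fluorescence between 10 and 20 s after thallium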
KCC2 secondary2: KCC2 (human) modulation, second secondary assay | shares compounds with KCC2 mod | HEK293-KCC2, thallium flux FluoZin2 fluorescence; actives lie on both sides; F/F0 rise rate, 10–20 s post-thallium | normalized thallium flux at 10 µM | 3,700 compounds, 23% hits | AID 1715;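 active means thallium flux slope more than 3 SD above or below the plate's solvent-only control mean, mostly below; inconclusive means the two repeat wells disagreed; inactive means no significant shift from solvent-only controls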;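 further: raw slope with 0.1% DMSO as baseline and bumetanide as block control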
HEK293 Tl flux: acts in parental HEK cells, KCC2 counter-screen | shares compounds with KCC2 mod | HEK293 parental cells, thallium flux FluoZin2, ouabain; baseline-ratio fluorescence slope, 10–20 s after thallium | thallium flux rate (normalised fluorescence) at 10 µM | 3,700 compounds, 46% hits;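 active means thallium flux rate significantly above the same plate's solvent-only control wells, beyond their mean plus 3 SD; inconclusive means the two replicate wells gave conflicting results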
KCC2 retest ouab: modulates human KCC2 on retest with ouabain. AID 1717. shares compounds with KCC2 mod. 3,700 compounds, 48% hits. HEK293-KCC2, thallium flux FluoZin2 fluorescence; bidirectional: low = inhibitor, high = activator. raw Tl+ flux slope (below DMSO = inhibition, above = activation) at 10 µM;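 active means thallium flux slope beyond 3 SD from same-plate DMSO control mean in most replicates, usually higher, sometimes lower; inconclusive means repeat tests gave conflicting results; inactive means no significant difference from controls in most replicates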;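 further: slope of initial-normalized fluorescence between seconds 10 and 20 after thallium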
HEK293 Tl flux2: acts in parental HEK cells, second KCC2 counter-screen. AID 1718. thallium flux slope at 10 µM. shares compounds with KCC2 mod. HEK293 parental, thallium flux FluoZin-2 fluorescence slope. 3,700 compounds, 33% hits;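 active means thallium flux slope above the same plate's solvent-control mean plus 3 SD in both duplicate wells; inconclusive means duplicate wells that disagreed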;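 further: run without ouabain in cells lacking the KCC2 cotransporter; slope of fluorescence scaled to its starting value between 10 and 20 s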
The depositor's hits bear a star; ? = inconclusive; · = not tested or not shown. Hits are enriched below; roughly 5.5% of the tested compounds scored in any of these assays.

SMILES	WT yeast gro inh	KCC2 mod	BB579 growth dn	RAM network inh	Yeast lifespan up	KCC2 sec1	KCC2 bumet counter	KCC2 secondary2	HEK293 Tl flux	KCC2 retest ouab	HEK293 Tl flux2
CCC(C)(C)NC(=O)CN(C(=O)c1snc(C(N)=O)c1N)c1ccc2nc(C)sc2c1	4.6	·	·	1.0	·	·	·	·	·	·	·
Cn1cc(/C=C2\SC(=O)NC2=S)c2ccccc21	2.4	21.2*	·	10.1*	·	0.013*	0.0276*	0.0295	0.0178*	0.034*	?
COc1ccc(CNC(=O)c2c(C)oc3c2C(=O)c2ccccc2C3=O)cc1	58.0	-0.328	10.9	2.6	5.5	·	·	·	·	·	·
CC1Cc2ccccc2N1C(=S)NC(=O)c1ccco1 (stereo not drawn)	9.8	26.4*	·	-1.1	·	0.0116*	0.0563*	0.0424*	0.0386*	0.0485*	0.0293*
CCCCN(C)CCCNC(=O)CS(=O)Cc1nc(-c2ccc(OC)c(OC)c2)oc1C (stereo not drawn)	14.0	1.65	3.5	2.1	-15.9	·	·	·	·	·	·
CCOc1ccc(C2=Nn3c(nnc3-c3ccccn3)SC2)cc1	-8.7	-0.759	-15.3	0.1	-9.3	0.0103	0.0062	0.0336	0.00638	0.0217	0.0102
O=C(Nc1ncc2c(n1)-c1ccccc1CC2)c1cccc(Cl)c1	9.3	-4.4*	-25.9	-0.4	-14.6	0.00653	0.00447	0.0223*	0.00624	0.0135*	0.00871
COc1ccccc1OCCOCCOc1c(C)cc(C)cc1Br	26.1	-5.41*	-26.0	0.0	2.8	0.015	0.00452	0.0282	0.00701	0.0153	0.0106
CCN(C(=S)NC(=O)CCc1ccccc1)c1ccccc1	11.6	4.66*	-10.2	-0.8	-2.2	?	0.0505*	0.0339	0.0173*	0.0417*	0.0128*
COc1ccc(/C(C)=N/NC(=S)Nc2cc(C)ccc2C)cc1	67.0*	25.3*	·	1.9	·	0.00811	0.0483*	0.0458*	0.0361*	0.0408*	0.0376*
Cc1ccc(CCNC(=O)Cn2cccc2)cc1	-3.2	·	-38.7	-0.2	-8.9	0.0115	0.00641	0.0311	0.00784	0.0227	0.01
COc1ccc(/C=C/C(=O)NCCn2c(C)cc3ccccc32)cc1OC	2.1	-3	-0.9	6.3	-5.1	·	·	·	·	·	·
CCOC(=O)c1ccc(NC(=O)C(=O)NCc2ccccn2)cc1	-0.6	0.0068	·	0.8	·	·	·	·	·	·	·
Cn1nc(C(=O)Nc2nc3ccccc3[nH]2)c2ccccc2c1=O	10.8	0.00736	-12.7	0.9	-3.8	·	·	·	·	·	·
CCCN(CCC)S(=O)(=O)c1ccc(C(=O)Nc2nnc(-c3cc(OC)cc(OC)c3)o2)cc1	0.0	10.4*	-27.1	2.1	-0.2	0.00899	0.0205*	0.0362	?	0.0287*	0.0128
CC1(C)CC2=C(CO1)C(=S)NC(c1ccccc1)N2CC1CCCO1 (stereo not drawn)	·	0.826	·	·	·	·	·	·	·	·	·
Cn1c(C(=O)NCCCN2CCN(c3ccccc3F)CC2)cc2c(=O)n(C)c3ccccc3c21	-0.6	-3.08	-18.6	1.0	-9.3	0.00739	0.00455	0.0236*	0.00759	?	0.011
CCC(C)NC(=S)N1CCN(Cc2ccccc2)CC1 (stereo not drawn)	-9.4	-1.36	·	0.9	·	·	·	·	·	·	·
O=C(NCc1cccnc1)C1c2ccccc2C(=O)N1C1CCCCCC1 (stereo not drawn)	5.2	-4.54*	-59.5	2.2	4.9	0.00989	0.00707	0.0343	0.00875	0.0228	?
O=CNC(Cc1ccccc1)C(=O)O (stereo not drawn)	-7.3	0.0428	17.7	-0.5	-7.1	·	·	·	·	·	·
Cc1ccc(S(=O)(=O)N2CCCCC2C(=O)Nc2nncs2)cc1 (stereo not drawn)	·	0.937	·	·	·	·	·	·	·	·	·
Cc1cc(C)c(NC(=S)NC(=O)c2c(Cl)c(C)nn2C)c([N+](=O)[O-])c1	22.6	41.6*	-18.3	4.9	0.5	0.0191*	0.165*	?	0.0472*	0.0606*	0.0163*
CC(C)CCn1c(COc2ccccc2)n[nH]c1=S	29.8	6.25*	·	2.0	·	0.00961	0.0303*	0.0295	0.0135*	0.0256	0.011*
CCNc1nc(NCC)nc(Oc2ccc(N)cc2)n1	-5.3	·	-30.9	2.3	-7.0	0.00672	0.00463	0.0312	0.00742	0.0178	0.00956
Cn1nc(-c2ccc(N3CCOCC3)c(NS(=O)(=O)c3ccc(Cl)cc3)c2)c2ccccc2c1=O	6.0	5.81*	-29.7	2.2	-11.3	0.00971	0.0059	0.0317	0.00828	0.0194	0.0107
SMILES	WT yeast gro inh	KCC2 mod	BB579 growth dn	RAM network inh	Yeast lifespan up	KCC2 sec1	KCC2 bumet counter	KCC2 secondary2	HEK293 Tl flux	KCC2 retest ouab	HEK293 Tl flux2
CCCN1C(=O)/C(=C/c2ccc3c(c2)OCO3)NC1=S	16.7	44.9*	·	0.0	·	0.0257*	0.071*	0.0353	0.092*	0.0602*	0.0219*
COC(=O)c1ccc2nc(Nc3nc4ccc(F)cc4s3)sc2c1	28.3	0.635	5.4	2.3	-6.0	·	·	·	·	·	·
Cc1ccccc1-n1nnnc1SC(C)C(=O)NC1CCCc2ccccc21 (stereo not drawn)	27.6	-3.49*	-23.0	2.0	5.6	0.00629	0.00451	0.0338	0.0037	0.0166*	0.0109
Cn1c(=O)c2ncn(CC(=O)Nc3cccc(-c4nc5ccccc5s4)c3)c2n(C)c1=O	11.6	·	-53.8	0.6	-14.8	·	·	·	·	·	·
COC(=O)c1cn(NC(=O)/C=C/c2cc(OC)ccc2OC)c(=O)c2ccccc12	-1.0	0	-41.6	3.1	-2.7	·	·	·	·	·	·
COc1ccc(CCNC(=O)c2c(-c3ccccc3Cl)noc2C)cc1	-4.7	-1.03	4.7	0.9	-15.8	·	·	·	·	·	·
Cc1nn(-c2ccccc2)nc1C(=O)NNC(=O)c1cccc2ccccc12	·	68.9*	·	·	·	0.0238*	0.154*	0.0372	0.0746*	0.0996*	0.0243*
CC(=O)c1cccc(NC(=S)NC(=O)c2ccc(Cl)cc2)c1	-0.5	5.49*	-14.8	3.7	4.2	0.00588	0.0156*	0.0314	0.0109*	?	?
CN(C)c1cccc(C(=O)Nc2cc(C(F)(F)F)ccc2-n2cnc3ccccc32)c1	19.9	0.53	-27.0	3.5	7.0	·	·	·	·	·	·
CCOc1ccc(NC(=S)NC(=O)c2c(Cl)cnn2CC)c([N+](=O)[O-])c1	11.5	18.6*	-31.8	4.8	3.3	0.0179*	0.0558*	0.0341	0.0287*	0.0444*	0.0138*
O=C(NCc1ccccn1)c1cc(S(=O)(=O)N2CCN(c3ccccc3)CC2)ccc1Cl	33.5	·	-60.1	1.1	-7.4	0.00671	0.00422	0.0256*	0.00763	?	0.0108

Assay outcomes from PubChem BioAssay.
